Arbovirus anti = antivirals against arbovirus infection, primary screen, cell-based, full library, 10K replicate subset; arbovirus infection cell-based antiviral screen; inhibition, % at 10 µM; 0.37% of 200,000 active; in the data active means inhibition above about 30%
ABCG2 inh = ABCG2 efflux pump inhibitors, primary screen, multiplex with ABCB1, IgMXP3 cells, flow cytometry | JC-1 efflux | 0.1% of 190,000 active | Broad substrate specificity ATP-binding cassette transporter ABCG2 (Homo sapiens), Q9UNQ0 | inhibition, % at 6.6 µM;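 active means inhibition above 80%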
Target sequence (Q9UNQ0 whole entry, looked up): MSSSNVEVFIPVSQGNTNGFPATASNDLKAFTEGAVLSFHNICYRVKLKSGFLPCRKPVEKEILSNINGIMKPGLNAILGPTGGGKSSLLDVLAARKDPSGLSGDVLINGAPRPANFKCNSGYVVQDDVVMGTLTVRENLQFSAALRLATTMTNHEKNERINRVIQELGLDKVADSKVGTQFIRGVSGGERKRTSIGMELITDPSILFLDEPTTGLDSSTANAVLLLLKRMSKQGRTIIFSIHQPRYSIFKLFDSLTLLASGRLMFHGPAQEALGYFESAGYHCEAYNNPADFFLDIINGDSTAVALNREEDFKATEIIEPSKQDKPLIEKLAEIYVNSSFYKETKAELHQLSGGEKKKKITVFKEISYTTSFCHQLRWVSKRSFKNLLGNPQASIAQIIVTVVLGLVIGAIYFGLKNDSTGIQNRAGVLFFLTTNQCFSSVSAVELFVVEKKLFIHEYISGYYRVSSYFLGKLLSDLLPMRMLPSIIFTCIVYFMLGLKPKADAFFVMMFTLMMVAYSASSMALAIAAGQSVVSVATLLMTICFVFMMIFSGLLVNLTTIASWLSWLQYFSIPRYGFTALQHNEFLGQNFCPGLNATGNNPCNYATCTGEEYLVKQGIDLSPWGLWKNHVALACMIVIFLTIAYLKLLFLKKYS
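System: two drug-resistant human cell lines, ABCG2 and ABCB1; controls: nicardipine high and DMSO low controls; times: 10 min exposure at 25 °C with rotation, no wash; detection: flow cytometry of retained JC-1 fluorescence; read-out basis: percent efflux inhibition, scaled nicardipine 100% to DMSO 0%; doses: one concentration, 6.6 µM final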
ABCB1 inh = ABCB1 efflux pump inhibitors, primary screen, cell-based, multiplex, flow cytometry, ABCG2 counter-screen; ATP-dependent translocase ABCB1 (Homo sapiens), P08183; CCRF-Adr cells, JC-1 efflux; inhibition, % at 6.6 µM; 0.067% of 190,000 active; in the data active means inhibition above about 40%;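 further: higher value means more JC-1 retained so stronger ABCB1 efflux block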
MT stabilize HCS = microtubule stabilizers in HeLa cells, primary screen, imaging, high-content imaging; HeLa tubulin immunostaining HCS, 24 h; share of cells brighter than vehicle mean+2SD; % tubulin-high responders, % at 10 µM; 0.83% of 200,000 active; AID 2205, 2009;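 active means plate Z-score above 3 for both tubulin-high and condensed-nucleus cell shares, with cell loss under 80%, at 10 µM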;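 further: anti alpha tubulin signal scored within the nucleus-defined area of each cell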
b-catenin transl = modulators of beta-catenin nuclear translocation, primary screen, imaging, HeLa cells, immunofluorescence, high-content. nuclear translocation activity, % at 5 µM. 0.3% of 190,000 active. AID 1665, 2009;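 active means nuclear translocation activity above 50% at 5 µM, with a well cell count of 50 or more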;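 further: per-cell ratio of nuclear to cytoplasmic median beta-catenin stain intensity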
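Read-out: Nuclear/cytoplasmic beta-catenin signal ratio, % activation | Assay system: Human HeLa cell line | Times: 24 h compound exposure at 37°C, 5% CO2 | Signal: Fluorescence imaging of beta-catenin antibody stain plus DAPI | Dosing: 5 µM primary, 0.02–20 µM confirmation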
Autophagy HCS = autophagy modulators in MEF cells, primary screen, imaging, high-content, MEF GFP-LC3. 0.98% of 190,000 active. calls only at 10 µM (by protocol). MEF GFP-LC3 puncta imaging; test concentration mostly 10 µM;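 active means percentage of spot-positive cells more than 3 SD above its plate mean, without a fluorescence outlier flag or 80% toxicity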
Large screens that a line does not name were inactive. Sampled rows, rich in hits. Any-hit rate of the full collection: about 2.1%.

COc1ccc2nc(/C(C#N)=C\c3ccc(Oc4ccc([N+](=O)[O-])cn4)cc3)[nH]c2c1	Autophagy HCS active
Cn1ncc2nnn(-c3ccccc3)c(=O)c21	none
O=C(NCC(c1cccs1)N1CCOCC1)c1ccc(Br)o1 (stereo not given)	MT stabilize HCS 22
Cc1ccc2sc(C)[n+](CCCS(=O)(=O)[O-])c2c1	none
COc1cc(NC(=O)N2CCNC2=O)cc(C(=O)Nc2cccc(C(F)(F)F)c2)c1	b-catenin transl 55 (no result: Arbovirus anti, ABCG2 inh, ABCB1 inh, MT stabilize HCS, Autophagy HCS)
Cc1[nH]c2ccccc2c1/C=N/Nc1ccc([N+](=O)[O-])cc1S(=O)(=O)Nc1ccc(Cl)cc1	Autophagy HCS active
COc1ccc(CCNCC(O)c2ccccc2)cc1 (stereo not given)	Arbovirus anti 31
COC(=O)c1ccc(/C=N/Nc2nc(C)c(C)s2)cc1	none (no result: Arbovirus anti, ABCG2 inh, ABCB1 inh, MT stabilize HCS, Autophagy HCS)
Cc1ccc(S(=O)(=O)N2CCC(C(=O)N3CCC[C@H]3C(=O)NCc3ccco3)CC2)cc1	Autophagy HCS active
Cc1ccc(NC(=S)NNC(=S)Nc2ccc(C)cc2C)cc1	MT stabilize HCS 9.8, b-catenin transl 52
CCN(CC)CCNCc1cc(Br)ccc1OCC(=O)NCc1ccccc1	none
CCN(C(=O)CSc1nnc(Nc2ccccc2)s1)C1CCS(=O)(=O)C1 (stereo not given)	Autophagy HCS active
Cc1ccc(S(=O)(=O)N2CCCC2C(=O)Nc2cc(C)on2)cc1 (stereo not given)	none (no result: b-catenin transl)
CCCOc1ccc(-c2nnn(CC(=O)N3CCCC(C)C3)n2)cc1 (stereo not given)	none (no result: Arbovirus anti, ABCG2 inh, ABCB1 inh, MT stabilize HCS, Autophagy HCS)
CN(C)CCOc1nc(-c2ccccc2)nc2c1oc1ccccc12	Autophagy HCS active
O=C(CSc1nc(-c2ccco2)cc(C(F)(F)F)n1)Nc1ccc(C(=O)N2CCOCC2)cc1	none
Cc1cccc(C(=O)Nc2scc(CC(C)C)c2C(=O)O)c1	Arbovirus anti 65
CCN(CC)c1ccc(/C=C(\C#N)c2nc(-c3cccs3)c(NC(C)=O)s2)cc1	Autophagy HCS active
CSc1nc(C)c2c(n1)N(c1ccc(O)cc1)CC2	none
Cc1cc(NC(=O)c2ccccc2)nc2c1c(=O)oc1ccccc12	none
CCn1c2ccccc2c2cc(NC(=O)c3ccc(C)c([N+](=O)[O-])c3)ccc21	none
COc1ccc(S(=O)(=O)Nc2nnc(Cc3ccc(OC)c(OC)c3)s2)cc1	none
Cc1ccc2[nH]c(=O)c(CN(CC3CCCO3)C(=S)Nc3ccccc3)cc2c1 (stereo not given)	MT stabilize HCS 12
CCOC(=O)c1c2ccc(OCC(=O)N/N=C/c3ccccc3C(F)(F)F)cc2n2ccccc12	MT stabilize HCS 33
CC(=O)NC1=NN(C(C)=O)C(C)(c2ccccn2)S1 (stereo not given)	none
CC(C)NC(=O)c1cc(-c2ccc(Br)cc2)on1	none
CCOC(=O)c1ccc(NC(=S)N(CCN2CCCCCC2)Cc2ccco2)cc1	none
Cc1ccc(N(CC(=O)N/N=C/c2ccc(OC3CSC3)cc2)S(=O)(=O)c2ccccc2)c(C)c1	none
O=C(Nc1nc(SCc2ccc(F)cc2)ns1)c1ccco1	none
Cc1cc(C)n(CCC(=O)N/N=C/c2ccc(O)cc2)n1	none
COc1ccc(NS(=O)(=O)c2cccc(NC(=O)c3ccc(Cl)nc3)c2)cc1	MT stabilize HCS 16
COc1ccc(N2CCc3c(C)nc(SC)nc32)cc1	MT stabilize HCS 17
O=C(O)c1cnn2c1NC(c1cccs1)CC2C(F)(F)F (stereo not given)	none
CC(=NCCc1c(C)[nH]c2ccc(C)cc12)C1=C(O)CC(c2ccccc2)CC1=O (stereo not given)	MT stabilize HCS 16
CCCCN(CCCC)c1nc2ccccc2nc1C(C#N)C(=O)NCCCOC (stereo not given)	Autophagy HCS active
O=C(CC(C(=O)O)c1c[nH]c2ccccc12)c1ccccc1 (stereo not given)	none
Cc1nc2ccccn2c1C(=O)/C=C/c1cccc([N+](=O)[O-])c1	Autophagy HCS active
CCOC(=O)c1ccc(NC(=O)Nc2ccon2)cc1	b-catenin transl 93.4 (no result: Arbovirus anti, ABCG2 inh, ABCB1 inh, MT stabilize HCS, Autophagy HCS)
COCCn1nnnc1C(c1ccccc1OC)N1CCN(c2ccccc2)CC1 (stereo not given)	Autophagy HCS active
Cc1ccc2c(CC(=O)NCc3ccco3)coc2c1C	MT stabilize HCS 41, b-catenin transl 114
Cc1cc(C(=O)NNc2ccc(Cl)cc2)no1	none (no result: Arbovirus anti, ABCG2 inh, ABCB1 inh, MT stabilize HCS, Autophagy HCS)
Cc1cc(C)cc(N=c2c([N+](=O)[O-])nn(-c3ccc(Cl)cc3)n2O)c1	none
Clc1ccc(CN(Cc2ccc(Cl)cc2)c2nn[nH]n2)cc1	Arbovirus anti 38
O=C(NCCc1c[nH]c2ccccc12)C(=O)NCC1OCCN1S(=O)(=O)c1ccc(F)cc1 (stereo not given)	none
O=C(CSCc1ccccc1)Nc1ccc(F)cc1F	none
CC[C@H]1OC(=O)[C@H](C)[C@@H](O[C@H]2C[C@@](C)(OC)[C@@H](O)[C@H](C)O2)[C@H](C)[C@@H](O[C@@H]2O[C@H](C)C[C@H](N(C)C)[C@H]2O)[C@](C)(OC)C[C@@H](C)C(=O)[C@H](C)[C@@H](O)[C@]1(C)O	none (no result: ABCB1 inh, MT stabilize HCS, Autophagy HCS)
Cn1c(Oc2ccccc2NCc2cc(Br)ccc2O)cc(=O)n(C)c1=O	Arbovirus anti 32
O=[N+]([O-])c1ccccc1N/N=C/c1c[nH]c2ccccc12	none (no result: b-catenin transl)
CC1CC(C)CN(S(=O)(=O)c2ccc(F)c(C(=O)Nc3ccc(Cl)cc3F)c2)C1 (stereo not given)	none (no result: b-catenin transl)
O=C(N/N=C/c1ccc2c(c1)OCO2)c1sc2cccc(Cl)c2c1Cl	MT stabilize HCS 22
Cc1cc(/C=C2\SC(=S)N(Cc3ccco3)C2=O)c(C)n1-c1ccccc1	Autophagy HCS active
CCOc1ccc(-n2c(N)c(C(=O)NCc3ccco3)c3nc4ccccc4nc32)cc1	none (no result: b-catenin transl)
O=C(CSc1nc(-c2ccco2)cc(C(F)(F)F)n1)Nc1ccc2c(c1)OCO2	MT stabilize HCS 28.7
Cc1c(C)n(C(=O)CSc2nccn2C)c2ccccc12	none
Cc1ccc(C(=O)NCc2ccco2)cc1Br	none (no result: b-catenin transl)
COc1nc(OCC#N)nc(N2CCCCC2)n1	none
CC(C(=O)Nc1ccccc1-c1ccccc1)N(C)Cc1nc2ccccc2c(=O)[nH]1 (stereo not given)	MT stabilize HCS 24
CN(c1ccccc1)S(=O)(=O)c1ccc(Cl)c(C(=O)Nc2nc3ccccc3[nH]2)c1	none
Cc1ccc2nc(NC(=O)CN3C(=O)C4CC=CCC4C3=O)sc2c1 (stereo not given)	none
CC(=NCCc1c(C)[nH]c2ccc(OC(F)(F)F)cc12)C1=C(O)CC(c2ccccc2)CC1=O (stereo not given)	MT stabilize HCS 13
Oc1c(N=Nc2ccccn2)ccc2ccccc12	Autophagy HCS active
C/C(=N\N1CCN(c2ccccc2)CC1)c1ccco1	none
CC(C)(C)c1ccc(NC(=O)NC2CCCc3ccccc32)cc1 (stereo not given)	none (no result: Arbovirus anti, ABCG2 inh, ABCB1 inh, MT stabilize HCS, Autophagy HCS)
Cc1cc(N2C(=O)C3CC=CCC3C2=O)no1 (stereo not given)	none
CC(=O)c1c(C)[nH]c(C(=O)CN2C(=O)NC(C)(c3ccc(C)cc3)C2=O)c1C (stereo not given)	Autophagy HCS active
